Data published in PMC12139872 (bioRxiv, 2025).

Legend:
[1] = molecular target: T1, human glutathione reductase (GSR) (Homo sapiens, UniProt P00390); test: Differential scanning fluorometry; assay type: binding; settings: 5 μM GSR, 20 μM compound
T1 sequence (P00390 44-522): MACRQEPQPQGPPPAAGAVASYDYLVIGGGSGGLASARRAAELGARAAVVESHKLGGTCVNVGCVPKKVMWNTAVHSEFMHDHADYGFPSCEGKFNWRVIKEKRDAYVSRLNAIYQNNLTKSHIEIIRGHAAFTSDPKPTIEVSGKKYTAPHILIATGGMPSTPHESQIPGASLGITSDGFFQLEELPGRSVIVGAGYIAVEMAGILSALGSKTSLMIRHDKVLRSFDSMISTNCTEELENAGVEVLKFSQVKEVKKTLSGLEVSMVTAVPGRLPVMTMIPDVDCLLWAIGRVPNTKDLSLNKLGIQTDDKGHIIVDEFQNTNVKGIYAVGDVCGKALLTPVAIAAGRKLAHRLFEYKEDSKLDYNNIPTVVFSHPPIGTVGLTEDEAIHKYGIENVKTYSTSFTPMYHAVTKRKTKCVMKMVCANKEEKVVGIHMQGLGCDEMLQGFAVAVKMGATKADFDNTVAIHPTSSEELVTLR
Method in brief: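 Human GSR (5 µM final), compound (20 µM final) and 5X SYPRO Orange were combined in 20 mM HEPES pH 7.4, 100 mM NaCl, 1% DMSO. Controls: no protein, compound fluorescence, plate autofluorescence, plus 2-AAPA as positive control. Plates were heated from 25 to 95 °C at 1-min steps with FRET-channel readout. Tm was taken from the dRFU derivative, and significance was tested by Student's t-test.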

MOLM-13 = test: Cytotoxicity of antioxidants; assay type: cell-based; settings: 72-hour treatment
Method in brief: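 Each antioxidant (GSH, GSSG, tocopherol, ascorbate) was dissolved in sterile water and applied alone to MOLM-13 cells.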

| Molecule | concentrations at which antioxidant is toxic to MOLM-13 (MOLM-13) | toxicity of exogenously supplemented antioxidant to MOLM-13 (in words) (MOLM-13) | further results |
| --- | --- | --- | --- |
| CC(=O)NC(CSC(=S)Nc1ccc(NC(=S)SCC(NC(C)=O)C(=O)O)cc1)C(=O)O (centres unmarked) [Compound 2-AAPA, 2-AAPA] | – | – | change in melting temperature (Tm) of GSR [1]: significantly changed the melting temperature |
| Cc1c(C)c2c(c(C)c1O)CC[C@@](C)(CCC[C@H](C)CCC[C@H](C)CCCC(C)C)O2 [tocopherol] | higher than 62.5 μM | – | – |
| oxidized glutathione [GSSG] | – | not toxic | – |
| N[C@@H](CCC(=O)N[C@@H](CS)C(=O)NCC(=O)O)C(=O)O [GSH, reduced glutathione] | – | not toxic | – |
| O=C1O[C@H]([C@@H](O)CO)C(O)=C1O [ascorbate] | > 15.63 µM | – | – |
